This is an account of results in PubChem BioAssay.

Assay [1] concerns the target Potassium voltage-gated channel subfamily KQT member 1 (Homo sapiens) (UniProt P51787). The experiment in a line: KCNQ1 channel current potentiators, confirmation, orthogonal assay for KCNQ1 potentiator project, IonWorks patch clamp, KCNQ1-CHO cells (AID 493184). The settings on record: automated patch clamp current, at 10 µM. In a few lines: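 Material: KCNQ1-expressing CHO cells; doses: 10 µM final, single point; probe or stimulus: voltage step from -90 mV holding to +40 mV, 2,000 ms; signal: automated voltage clamp, amphotericin B perforated patch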
In general terms: In patch-clamp work, channel activity is measured electrically.

Assay [2] deals with Potassium voltage-gated channel subfamily E member 1 (Homo sapiens) + Potassium voltage-gated channel subfamily KQT member 1 (Homo sapiens) (UniProt P15382+P51787). The experiment in a line: KCNQ1/KCNE1 complex potentiators, confirmation, selectivity assay for KCNQ1 potentiator project, thallium flux, CHO-K1 KCNQ1/E1 cells (AID 493186;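 active means mean duplicate activation above the buffer control mean plus 5 SD of those controls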). The following applies: FluxOR thallium flux, at 10 µM. In outline:
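Test system: CHO-K1 cells with KCNQ1/E1. Times: 90-min dye loading then 20-min compound exposure, both at room temperature. Measured by: kinetic FluxOR thallium-flux fluorescence, 10 s baseline plus 110 s after stimulus. Repeats: duplicate wells per compound.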

Activity calls are given as the source filed them.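 How the source made its calls, unless noted: active means current rise at least 3 SD above the untreated control mean in each of two repeat wells; inactive means the rest.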

Sequence of Potassium voltage-gated channel subfamily E member 1 (Homo sapiens) + Potassium voltage-gated channel subfamily KQT member 1 (Homo sapiens) (P51787 whole entry, looked up): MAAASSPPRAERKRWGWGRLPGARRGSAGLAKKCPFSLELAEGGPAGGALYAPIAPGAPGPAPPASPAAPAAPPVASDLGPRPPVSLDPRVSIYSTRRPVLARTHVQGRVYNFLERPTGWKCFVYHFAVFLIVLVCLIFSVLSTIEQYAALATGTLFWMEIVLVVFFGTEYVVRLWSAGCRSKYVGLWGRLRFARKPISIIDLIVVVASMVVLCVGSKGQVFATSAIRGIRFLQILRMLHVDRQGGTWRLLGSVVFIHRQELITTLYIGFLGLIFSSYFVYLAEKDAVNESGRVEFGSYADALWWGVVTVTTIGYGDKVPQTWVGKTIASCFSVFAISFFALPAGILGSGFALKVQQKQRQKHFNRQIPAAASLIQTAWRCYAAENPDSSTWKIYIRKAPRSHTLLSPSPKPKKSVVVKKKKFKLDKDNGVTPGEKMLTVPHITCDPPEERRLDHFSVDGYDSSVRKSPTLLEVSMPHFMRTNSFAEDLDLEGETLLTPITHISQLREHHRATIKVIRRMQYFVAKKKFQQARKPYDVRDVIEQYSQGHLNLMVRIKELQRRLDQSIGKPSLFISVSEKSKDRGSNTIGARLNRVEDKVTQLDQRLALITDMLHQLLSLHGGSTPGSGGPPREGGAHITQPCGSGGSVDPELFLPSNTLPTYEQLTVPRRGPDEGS
Sequence of Potassium voltage-gated channel subfamily KQT member 1 (Homo sapiens) (P51787 whole entry, looked up): as above

On to `Oc1c(Br)cc(Br)cc1C=Nc1ccc2[nH]ncc2c1`, for which the outcome in assay [1] was inactive.
As for `COc1cc(NS(=O)(=O)c2ccc3ccccc3c2)c2ncccc2c1`, the outcome in assay [1] and in assay [2] was inactive.
Regarding `CN(C)CC(CCC(CN(C)C)C(O)(c1ccccc1)c1ccccc1)C(O)(c1ccccc1)c1ccccc1` (centres undefined), the outcome in assay [1] and in assay [2] was inactive.
In the case of `CC(C1CC2CCC1C2)n1c(-c2cccs2)n[nH]c1=S` (centres undefined), the result in assay [1] and in assay [2] was inactive.
For the molecule `O=Cc1cc(N=Nc2ccccc2Cl)ccc1O`, the outcome in assay [1] was inactive.
On the same count and under the same terms, for `c1ccc(-c2nc(NCc3ccco3)c3ccccc3n2)cc1` the value was “inactive”.
In the case of `Cc1cc(C)cc(N/C(N)=N/c2nc(C)cc(C)n2)c1`, the result in assay [1] and in assay [2] was inactive.
`Cc1nc2c3cc(Cl)ccc3n(CCN3CCCCC3)c2s1`: the result in assay [1] was inactive.
Still for that read-out and setting: for `CC(=O)C1=C(S(=O)(=O)c2ccc(C)cc2)CS(=O)(=O)C1` the value was “inactive”.
Turning to `O=C(O)c1ccc(Cl)cc1Nc1nc2cc(Cl)ccc2o1`, the outcome in assay [1] was inactive.
Regarding `C=CCSc1nc2c(c(=O)[nH]c(=O)n2C)n1C/C=C(/C)Cl`, the result in assay [1] and in assay [2] was inactive.
Regarding `Cc1ccc(/C=C/C(=O)c2ccc(O)cc2)cc1`, the outcome in assay [1] was inactive.
Same read-out and setting: then `Cc1ccc(OCC(=O)NNC(=S)NC(=O)c2ccc(Br)o2)c(C)c1`, with “inactive”; and `S=c1[nH]nc(-c2cc3c(s2)-c2ccccc2CC3)o1`, with “inactive”; and `CC1=NN(c2ccccc2)C(=O)/C1=C/c1c(O)n(-c2ccc(F)c(Cl)c2)[nH]c1=O`, with “inactive”.
For `CCCc1nc2oc3c(NCCN(C)C)ncnc3c2c2c1CCCC2`, the result in assay [1] and in assay [2] was inactive.
On to `Brc1ccccc1CN1CCN(Cc2c[nH]c3ccccc23)CC1`, for which the result in assay [1] and in assay [2] was inactive.
